Assays:
Type in all cases: cell-based
[1] = molecular target: Ribosomal protein S6 kinase alpha-1 (Homo sapiens) (UniProt Q15418); assay: Inhibition of RSK1 domain1 Lys1 labeling site in human A-375 cells at 0.05 uM by KiNativ Profiling analysis relative to control
[2] = molecular target: T1, Serine/threonine-protein kinase 3 (Homo sapiens) (UniProt Q13188); assay: Inhibition of MST2 Lys1 labeling site in human A-375 cells at 5 uM by KiNativ Profiling analysis relative to control
T1 sequence (whole entry): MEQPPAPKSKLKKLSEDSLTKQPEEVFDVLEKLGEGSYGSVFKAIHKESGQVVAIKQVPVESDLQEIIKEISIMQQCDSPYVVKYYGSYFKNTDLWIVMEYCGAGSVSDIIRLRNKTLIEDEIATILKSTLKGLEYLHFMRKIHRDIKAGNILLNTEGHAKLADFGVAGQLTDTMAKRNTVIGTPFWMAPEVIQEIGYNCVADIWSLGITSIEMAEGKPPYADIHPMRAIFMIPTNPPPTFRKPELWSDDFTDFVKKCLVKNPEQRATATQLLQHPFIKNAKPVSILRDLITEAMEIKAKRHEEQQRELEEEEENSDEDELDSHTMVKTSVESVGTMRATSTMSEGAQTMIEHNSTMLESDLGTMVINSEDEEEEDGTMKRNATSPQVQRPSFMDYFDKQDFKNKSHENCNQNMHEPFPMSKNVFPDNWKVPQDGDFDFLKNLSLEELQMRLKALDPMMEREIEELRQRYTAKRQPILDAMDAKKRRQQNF

[3] = molecular target: T2, Serine/threonine-protein kinase LATS2 (Homo sapiens) (UniProt Q9NRM7); assay: Inhibition of LATS2 Lys2 labeling site in human A-375 cells at 0.05 uM by KiNativ Profiling analysis relative to control
T2 sequence (whole entry): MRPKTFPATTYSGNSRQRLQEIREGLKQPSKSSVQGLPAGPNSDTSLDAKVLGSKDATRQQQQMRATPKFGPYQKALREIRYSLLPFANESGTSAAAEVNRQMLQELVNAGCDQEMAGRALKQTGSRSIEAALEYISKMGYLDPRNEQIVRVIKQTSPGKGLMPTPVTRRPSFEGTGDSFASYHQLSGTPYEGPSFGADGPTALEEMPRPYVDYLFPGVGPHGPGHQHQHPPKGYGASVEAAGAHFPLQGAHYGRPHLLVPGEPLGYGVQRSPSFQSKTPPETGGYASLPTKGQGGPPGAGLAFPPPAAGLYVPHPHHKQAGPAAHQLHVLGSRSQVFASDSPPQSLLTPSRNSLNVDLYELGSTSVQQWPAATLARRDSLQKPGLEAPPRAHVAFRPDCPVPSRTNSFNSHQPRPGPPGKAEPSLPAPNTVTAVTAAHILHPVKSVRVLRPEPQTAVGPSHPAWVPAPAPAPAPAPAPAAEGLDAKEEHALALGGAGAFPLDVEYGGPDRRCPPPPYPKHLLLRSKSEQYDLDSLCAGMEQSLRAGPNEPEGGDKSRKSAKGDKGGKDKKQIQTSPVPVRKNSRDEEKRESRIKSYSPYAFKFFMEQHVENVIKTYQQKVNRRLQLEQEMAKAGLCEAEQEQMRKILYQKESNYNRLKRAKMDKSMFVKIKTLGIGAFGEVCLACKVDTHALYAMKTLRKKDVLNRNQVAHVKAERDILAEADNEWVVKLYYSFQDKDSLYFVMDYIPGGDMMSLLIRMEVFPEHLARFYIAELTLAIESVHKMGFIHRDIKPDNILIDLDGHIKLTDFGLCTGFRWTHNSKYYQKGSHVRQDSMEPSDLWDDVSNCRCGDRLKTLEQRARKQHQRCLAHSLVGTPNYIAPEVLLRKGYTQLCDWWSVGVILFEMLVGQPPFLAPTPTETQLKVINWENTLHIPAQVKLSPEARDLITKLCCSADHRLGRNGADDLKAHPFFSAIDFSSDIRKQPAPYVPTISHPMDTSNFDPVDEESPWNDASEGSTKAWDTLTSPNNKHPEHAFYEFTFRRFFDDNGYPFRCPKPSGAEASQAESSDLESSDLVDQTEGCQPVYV

[4] = molecular target: Cyclin-dependent kinase 11B (Homo sapiens) (UniProt P21127); assay: Inhibition of CDK11 Lys2 labeling site in human A-375 cells at 5 uM by KiNativ Profiling analysis relative to control
Sequence of Cyclin-dependent kinase 11B (Homo sapiens) (P21127 whole entry): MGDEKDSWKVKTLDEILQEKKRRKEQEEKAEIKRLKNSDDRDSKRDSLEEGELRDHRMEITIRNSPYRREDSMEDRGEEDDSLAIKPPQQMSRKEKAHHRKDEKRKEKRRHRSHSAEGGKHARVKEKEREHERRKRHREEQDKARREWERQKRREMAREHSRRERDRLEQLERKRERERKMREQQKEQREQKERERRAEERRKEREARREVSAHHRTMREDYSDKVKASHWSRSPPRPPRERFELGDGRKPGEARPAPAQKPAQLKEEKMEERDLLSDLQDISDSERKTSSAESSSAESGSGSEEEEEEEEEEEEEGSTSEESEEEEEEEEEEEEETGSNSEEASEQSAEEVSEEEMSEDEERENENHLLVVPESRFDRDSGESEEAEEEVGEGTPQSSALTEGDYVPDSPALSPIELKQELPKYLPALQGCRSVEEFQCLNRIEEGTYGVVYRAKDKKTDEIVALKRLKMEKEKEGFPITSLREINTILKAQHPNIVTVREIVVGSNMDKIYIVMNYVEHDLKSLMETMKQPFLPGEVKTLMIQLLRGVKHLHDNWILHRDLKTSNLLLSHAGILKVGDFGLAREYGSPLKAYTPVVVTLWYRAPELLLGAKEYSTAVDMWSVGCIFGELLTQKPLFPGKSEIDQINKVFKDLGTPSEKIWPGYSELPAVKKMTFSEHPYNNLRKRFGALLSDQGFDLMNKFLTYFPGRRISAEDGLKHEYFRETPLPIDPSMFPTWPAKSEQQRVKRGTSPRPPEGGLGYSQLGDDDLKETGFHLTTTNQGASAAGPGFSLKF
How it was run: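 Live A375 melanoma cells were treated with compound at 5 or 0.5 μM. The cells were then lysed, and the lysates were labeled with a lysine-reactive ATP or ADP-biotin acyl probe (KiNativ). Inhibition is the compound's protection of each kinase labeling-site peptide from probe labeling, relative to untreated control.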

[5] = molecular target: Epidermal growth factor receptor (Homo sapiens) (UniProt P00533); assay: Inhibition of EGFR Lys1 labeling site in human A-375 cells at 0.5 uM by KiNativ Profiling analysis relative to control
Sequence of Epidermal growth factor receptor (Homo sapiens) (P00533 whole entry): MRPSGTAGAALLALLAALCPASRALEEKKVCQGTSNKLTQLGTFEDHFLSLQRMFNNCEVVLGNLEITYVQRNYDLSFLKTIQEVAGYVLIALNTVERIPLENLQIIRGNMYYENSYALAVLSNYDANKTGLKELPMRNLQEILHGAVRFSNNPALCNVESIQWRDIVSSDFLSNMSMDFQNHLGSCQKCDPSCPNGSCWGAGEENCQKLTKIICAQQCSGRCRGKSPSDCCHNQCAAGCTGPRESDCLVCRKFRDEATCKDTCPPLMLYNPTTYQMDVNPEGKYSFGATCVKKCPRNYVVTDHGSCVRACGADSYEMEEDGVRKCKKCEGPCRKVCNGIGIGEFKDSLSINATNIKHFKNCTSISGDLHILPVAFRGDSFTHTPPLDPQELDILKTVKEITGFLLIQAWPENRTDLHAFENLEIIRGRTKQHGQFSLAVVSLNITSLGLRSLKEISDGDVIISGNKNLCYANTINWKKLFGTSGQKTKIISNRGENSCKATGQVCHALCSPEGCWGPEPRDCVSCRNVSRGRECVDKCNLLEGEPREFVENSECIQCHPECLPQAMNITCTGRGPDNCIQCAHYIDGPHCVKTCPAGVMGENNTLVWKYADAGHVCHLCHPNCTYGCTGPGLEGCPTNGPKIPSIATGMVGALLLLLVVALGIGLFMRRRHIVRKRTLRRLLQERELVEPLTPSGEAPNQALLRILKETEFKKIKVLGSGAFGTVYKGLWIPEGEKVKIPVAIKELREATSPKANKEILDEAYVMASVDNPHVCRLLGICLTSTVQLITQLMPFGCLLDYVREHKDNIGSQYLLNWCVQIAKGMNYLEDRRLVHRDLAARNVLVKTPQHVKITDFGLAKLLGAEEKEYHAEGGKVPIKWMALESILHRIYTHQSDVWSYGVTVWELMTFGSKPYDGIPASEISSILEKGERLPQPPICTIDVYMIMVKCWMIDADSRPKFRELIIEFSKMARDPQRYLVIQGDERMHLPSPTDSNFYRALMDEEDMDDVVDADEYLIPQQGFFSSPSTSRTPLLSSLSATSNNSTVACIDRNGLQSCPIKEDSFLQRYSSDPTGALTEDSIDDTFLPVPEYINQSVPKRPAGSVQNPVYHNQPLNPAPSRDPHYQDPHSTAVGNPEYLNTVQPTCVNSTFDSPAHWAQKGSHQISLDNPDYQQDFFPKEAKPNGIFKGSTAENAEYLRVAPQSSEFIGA
How it was run: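 Live A375 melanoma cells were treated with compound at 0.5 or 5 μM, then lysed. Lysates were labeled with a lysine-reactive ATP or ADP-biotin probe. The read-out was protection of each kinase probe-labeling site from labeling, relative to control.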

Sequence of Ribosomal protein S6 kinase alpha-1 (Homo sapiens) (Q15418 whole entry, the tested form may be a part): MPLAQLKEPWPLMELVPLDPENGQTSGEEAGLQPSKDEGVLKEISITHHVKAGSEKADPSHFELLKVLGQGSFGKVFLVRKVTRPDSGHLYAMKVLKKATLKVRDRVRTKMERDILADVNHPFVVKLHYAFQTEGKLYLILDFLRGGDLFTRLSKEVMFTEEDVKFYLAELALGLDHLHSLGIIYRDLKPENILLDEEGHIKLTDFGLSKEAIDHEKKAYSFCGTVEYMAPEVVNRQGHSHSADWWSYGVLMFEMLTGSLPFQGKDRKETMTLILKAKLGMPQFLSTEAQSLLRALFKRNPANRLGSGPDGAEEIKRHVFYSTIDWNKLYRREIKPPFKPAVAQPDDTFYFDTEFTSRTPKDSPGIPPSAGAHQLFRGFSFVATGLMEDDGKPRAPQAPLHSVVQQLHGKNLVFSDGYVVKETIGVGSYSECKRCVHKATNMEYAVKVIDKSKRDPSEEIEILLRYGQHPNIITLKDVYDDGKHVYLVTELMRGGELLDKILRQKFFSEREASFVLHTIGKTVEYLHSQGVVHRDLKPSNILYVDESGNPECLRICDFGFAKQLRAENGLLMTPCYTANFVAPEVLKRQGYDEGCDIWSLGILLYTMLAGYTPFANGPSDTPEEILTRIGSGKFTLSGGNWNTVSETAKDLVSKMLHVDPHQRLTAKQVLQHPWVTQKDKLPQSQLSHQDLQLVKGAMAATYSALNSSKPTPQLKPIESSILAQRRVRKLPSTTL

SMILES	inhibition [1]	inhibition [2]	inhibition [3]	inhibition [4]	inhibition [5]
CCN1CCN(Cc2ccc(NC(=O)c3ccc(C)c(Oc4ccnc5[nH]ccc45)c3)cc2C(F)(F)F)CC1	-1.6%	13.7%	14.3%	18%	-8.8%
CCN1CCN(Cc2ccc(NC(=O)c3ccc(C)c(/C=C/c4cnc5[nH]ccc5c4OC)c3)cc2C(F)(F)F)CC1	-0.5%	25%	-3.3%	16.9%	0.4%
